Read-outs that look alike come from different tables or passages of the source.
Assays:
U937 cells = assay: In vitro antiproliferative assay; format: cell-based; conditions: Homo sapiens, U-937, 48 h, read-out: U937 IC50
Summary of the method: (§1)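 Cells kept in RPMI-1640 with 10% FBS at 37°C, 5% CO2. Passaged into plates the day before dosing and grown at least 4 h before test compound was added. Exposure was 48 h, then 0.5% MTT for 4 h. Formazan was dissolved in DMSO for 15 min and absorbance read at 570 nm. Inhibition was taken relative to control wells, and IC50 was obtained by regression of concentration versus inhibition ratio.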

[1] = test system: HDAC (HeLa cell nuclear extract); assay: In vitro HDAC inhibition fluorescence assay; format: biochemical, human; conditions: read-out: HeLa cell nuclear extract IC50, substrate Boc-Lys(acetyl)-AMC, mean of three experiments
Summary of the method: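 HeLa nuclear extract preincubated with test compound at several concentrations, 10 min at 37°C. Boc-Lys(acetyl)-AMC then added and incubated 30 min at 37°C. Reaction stopped with developer containing trypsin and trichostatin A. Fluorescence read 20 min later (ex 390/em 460 nm). Inhibition calculated relative to control wells. IC50 obtained by regression of concentration against inhibition ratio.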

HCT116 cells = assay: In vitro antiproliferative assay; format: cell-based; conditions: Homo sapiens, HCT-116, 48 h, read-out: HCT116 IC50
Summary of the method: as §1

HeLa cells = assay: In vitro antiproliferative assay; format: cell-based; conditions: Homo sapiens, 48 h, read-out: HeLa IC50
Summary of the method: as §1

KG-1 cells = assay: In vitro antiproliferative assay; format: cell-based; conditions: Homo sapiens, KG-1, 48 h, read-out: KG-1 IC50
Summary of the method: as §1

H7402 cells = assay: In vitro antiproliferative assay; format: cell-based; conditions: Homo sapiens, H7402, 48 h, read-out: H7402 IC50
Summary of the method: as §1

U266 cells = assay: In vitro antiproliferative assay; format: cell-based; conditions: Homo sapiens, U-266, 48 h, read-out: U266 IC50
Summary of the method: as §1

U937 xenograft = assay: In vivo antitumor assay in U937 xenograft model; set-up: species or system male athymic nude mice (BALB/c-nu)
Summary of the method: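 U937 cells were injected subcutaneously into the right flank of male BALB/c-nu mice aged 5–6 weeks. After about 10 days, at roughly 100 mm3, mice were randomized six per group. Dosing was oral, 100 mg/kg daily for 12 days, with controls given an equal volume of PBS. Calipers were used every 3 days, V = ab2/2, and RTV = Vt/V0. Body weight was tracked. Tumors were weighed and organs inspected at necropsy. Analysis used a two-tailed t-test, P<0.05.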

[2] = test system: HDAC (HeLa cell nuclear extract); conditions: read-out: HeLa cell nuclear extract IC50; HDAC inhibition; ref Zhang et al.[8]; cited from earlier work
[3] = U937 xenograft mice, 100 mg/kg once a day orally for 12 days

IC50 (U937 cells) | IC50 [1] | SMILES | further results
6.1 µM | 0.0133 µM | COc1cccc(NC(=O)N[C@H](C(=O)Nc2ccc(C(=O)NO)cc2)c2ccccc2)c1 [Compound 7a, (S)-N-Hydroxy-4-(2-(3-(3-methoxyphenyl)ureido)-2-phenylacetamido)benzamide] | –
2.9 µM | 0.0126 µM | O=C(Nc1cccc(Cl)c1)N[C@H](C(=O)Nc1ccc(C(=O)NO)cc1)c1ccccc1 [Compound 7b, (S)-4-(2-(3-(3-Chlorophenyl)ureido)-2-phenylacetamido)-N-hydroxybenzamide] | –
4.4 µM | 0.0023 µM | O=C(Nc1ccccc1Cl)N[C@H](C(=O)Nc1ccc(C(=O)NO)cc1)c1ccccc1 [Compound 7c, (S)-4-(2-(3-(2-Chlorophenyl)ureido)-2-phenylacetamido)-N-hydroxybenzamide] | –
– | 0.0761 µM | O=C(Nc1ccccc1F)N[C@H](C(=O)Nc1ccc(C(=O)NO)cc1)c1ccccc1 [Compound 7d, (S)-4-(2-(3-(2-Fluorophenyl)ureido)-2-phenylacetamido)-N-hydroxybenzamide] | –
2 µM | 0.0041 µM | O=C(Nc1ccccc1Br)N[C@H](C(=O)Nc1ccc(C(=O)NO)cc1)c1ccccc1 [Compound 7e, (S)-4-(2-(3-(2-Bromophenyl)ureido)-2-phenylacetamido)-N-hydroxybenzamide] | –
– | 0.0063 µM | Cc1ccccc1NC(=O)N[C@H](C(=O)Nc1ccc(C(=O)NO)cc1)c1ccccc1 [Compound 7f, (S)-N-Hydroxy-4-(2-phenyl-2-(3-(o-tolyl)ureido)acetamido)benzamide] | –
3.1 µM | 0.0027 µM | Cc1ccc(NC(=O)N[C@H](C(=O)Nc2ccc(C(=O)NO)cc2)c2ccccc2)cc1 [Compound 7g, (S)-N-Hydroxy-4-(2-phenyl-2-(3-(p-tolyl)ureido)acetamido)benzamide] | –
5.1 µM | 0.0012 µM | O=C(Nc1ccc(Cl)cc1Cl)N[C@H](C(=O)Nc1ccc(C(=O)NO)cc1)c1ccccc1 [Compound 7h, (S)-4-(2-(3-(2,4-Dichlorophenyl)ureido)-2-phenylacetamido)-N-hydroxybenzamide] | –
5.7 µM | 0.015 µM | Cc1cc(C)cc(NC(=O)N[C@H](C(=O)Nc2ccc(C(=O)NO)cc2)c2ccccc2)c1 [Compound 7i, (S)-4-(2-(3-(3,5-Dimethylphenyl)ureido)-2-phenylacetamido)-N-hydroxybenzamide] | –
– | 0.178 µM | CCc1cccc(CC)c1NC(=O)N[C@H](C(=O)Nc1ccc(C(=O)NO)cc1)c1ccccc1 [Compound 7j, (S)-4-(2-(3-(2,6-Diethylphenyl)ureido)-2-phenylacetamido)-N-hydroxybenzamide] | –
– | 0.124 µM | O=C(Nc1cccc2ccccc12)N[C@H](C(=O)Nc1ccc(C(=O)NO)cc1)c1ccccc1 [Compound 7k, (S)-N-Hydroxy-4-(2-(3-(naphthalen-1-yl)ureido)-2-phenylacetamido)benzamide] | –
10.5 µM | 0.168 µM | O=C(NO)c1ccc(NC(=O)[C@@H](NC(=O)c2ccc3ncccc3c2)c2ccccc2)cc1 [Compound 8a, (S)-N-(2-((4-(Hydroxycarbamoyl)phenyl)amino)-2-oxo-1-phenylethyl)quinoline-6-carboxamide] | –
10.5 µM | 0.163 µM | O=C(NO)c1ccc(NC(=O)[C@@H](NC(=O)c2ccc3nccnc3c2)c2ccccc2)cc1 [Compound 8b, (S)-N-(2-((4-(Hydroxycarbamoyl)phenyl)amino)-2-oxo-1-phenylethyl)quinoxaline-6-carboxamide] | –
9.8 µM | 0.107 µM | O=C(NO)c1ccc(NC(=O)[C@@H](NC(=O)c2ccc3cc[nH]c3c2)c2ccccc2)cc1 [Compound 8c, (S)-N-(2-((4-(Hydroxycarbamoyl)phenyl)amino)-2-oxo-1-phenylethyl)-1H-indole-6-carboxamide] | –
8.9 µM | 0.053 µM | O=C(NO)c1ccc(NC(=O)[C@@H](NC(=O)c2cc3ccccc3[nH]2)c2ccccc2)cc1 [Compound 8d, (S)-N-(2-((4-(Hydroxycarbamoyl)phenyl)amino)-2-oxo-1-phenylethyl)-1H-indole-2-carboxamide] | –
– | 0.353 µM | O=C(NO)c1ccc(NC(=O)[C@@H](NC(=O)c2cnccn2)c2ccccc2)cc1 [Compound 8e, (S)-N-(2-((4-(Hydroxycarbamoyl)phenyl)amino)-2-oxo-1-phenylethyl)pyrazine-2-carboxamide] | –
0.75 µM | 0.105 µM | COc1ccccc1CN[C@H](C(=O)Nc1ccc(C(=O)NO)cc1)c1ccccc1 [Compound 9a, (S)-N-Hydroxy-4-(2-((2-methoxybenzyl)amino)-2-phenylacetamido)benzamide] | IC50 (HCT116 cells): 1.4 µM; IC50 (HeLa cells): 8 µM; IC50 (KG-1 cells): 1.1 µM; IC50 (H7402 cells): 4.1 µM; IC50 (U266 cells): 1.5 µM
1.1 µM | 0.0561 µM | O=C(NO)c1ccc(NC(=O)[C@@H](NCc2ccccc2Cl)c2ccccc2)cc1 [Compound 9b, (S)-4-(2-((2-Chlorobenzyl)amino)-2-phenylacetamido)-N-hydroxybenzamide] | IC50 (HCT116 cells): 5.5 µM; IC50 (HeLa cells): 6 µM; IC50 (KG-1 cells): 3.4 µM; IC50 (H7402 cells): 4.2 µM; IC50 (U266 cells): 2.4 µM
0.84 µM | 0.0128 µM | O=C(NO)c1ccc(NC(=O)[C@@H](NCc2ccccc2Br)c2ccccc2)cc1 [Compound 9c, (S)-4-(2-((2-Bromobenzyl)amino)-2-phenylacetamido)-N-hydroxybenzamide] | IC50 (HCT116 cells): 2.3 µM; IC50 (HeLa cells): 15 µM; IC50 (KG-1 cells): 1.5 µM; IC50 (H7402 cells): 7.1 µM; IC50 (U266 cells): 2.1 µM
0.95 µM | 0.0138 µM | O=C(NO)c1ccc(NC(=O)[C@@H](NCc2ccc(Cl)cc2)c2ccccc2)cc1 [Compound 9e, (S)-4-(2-((4-Chlorobenzyl)amino)-2-phenylacetamido)-N-hydroxybenzamide] | IC50 (HCT116 cells): 3 µM; IC50 (HeLa cells): 15.6 µM; IC50 (KG-1 cells): 2 µM; IC50 (H7402 cells): 9.6 µM; IC50 (U266 cells): 3 µM
0.98 µM | 0.0503 µM | O=C(NO)c1ccc(NC(=O)[C@@H](NCc2ccc(O)cc2)c2ccccc2)cc1 [Compound 9f, (S)-N-Hydroxy-4-(2-((4-hydroxybenzyl)amino)-2-phenylacetamido)benzamide] | IC50 (HCT116 cells): 3 µM; IC50 (HeLa cells): 6.8 µM; IC50 (KG-1 cells): 2.5 µM; IC50 (H7402 cells): 12.4 µM; IC50 (U266 cells): 3.3 µM
2 µM | 0.072 µM | COc1cc(CN[C@H](C(=O)Nc2ccc(C(=O)NO)cc2)c2ccccc2)ccc1O [Compound 9g, (S)-N-Hydroxy-4-(2-((4-hydroxy-3-methoxybenzyl)amino)-2-phenylacetamido)benzamide] | IC50 (HCT116 cells): 6.2 µM; IC50 (HeLa cells): 0.2 µM; IC50 (KG-1 cells): 5.6 µM; IC50 (H7402 cells): 0.2 µM; IC50 (U266 cells): 4.3 µM
– | 0.128 µM | O=C(/C=C/c1ccc(NC(=O)[C@@H](NC(=O)Nc2ccccc2Cl)c2ccccc2)cc1)NO [Compound 16a, (S, E)-3-(4-(2-(3-(2-Chlorophenyl)ureido)-2-phenylacetamido)phenyl)-N-hydroxyacrylamide] | –
– | 0.215 µM | O=C(/C=C/c1ccc(NC(=O)[C@@H](NC(=O)Nc2ccccc2F)c2ccccc2)cc1)NO [Compound 16b, (S, E)-3-(4-(2-(3-(2-Fluorophenyl)ureido)-2-phenylacetamido)phenyl)-N-hydroxyacrylamide] | –
– | 0.0917 µM | O=C(/C=C/c1ccc(NC(=O)[C@@H](NC(=O)Nc2ccccc2Br)c2ccccc2)cc1)NO [Compound 16c, (S, E)-3-(4-(2-(3-(2-Bromophenyl)ureido)-2-phenylacetamido)phenyl)-N-hydroxyacrylamide] | –
– | 0.811 µM | Cc1ccccc1NC(=O)N[C@H](C(=O)Nc1ccc(/C=C/C(=O)NO)cc1)c1ccccc1 [Compound 16d, (S, E)-N-Hydroxy-3-(4-(2-phenyl-2-(3-(o-tolyl)ureido)acetamido)phenyl)acrylamide] | –
– | – | O=C(CCCCCCC(=O)Nc1ccccc1)NO [SAHA, suberoylanilide hydroxamic acid] | IC50 [2]: 0.146 µM

SMILES | IC50 (U937 cells) | IC50 [1] | further results
COc1cccc(CN[C@H](C(=O)Nc2ccc(C(=O)NO)cc2)c2ccccc2)c1 [Compound 9d, (S)-N-Hydroxy-4-(2-((3-methoxybenzyl)amino)-2-phenylacetamido)benzamide] | 0.53 µM | 0.07 µM | IC50 (HCT116 cells): 1.3 µM; IC50 (HeLa cells): 5.4 µM; IC50 (KG-1 cells): 0.9 µM; Relative increment ratio (T/C) (U937 xenograft; U937 xenograft in nude mice, 100 mg/kg once a day orally for 12 days): 43%; Body weight loss (U937 xenograft; [3]): no significant body weight loss; Toxic signs in macroscopic analysis of liver and spleen (U937 xenograft; [3]): no evident toxic signs; Oral antitumor activity (U937 xenograft; U937 xenograft, 100 mg/kg po, tumor growth curve and final tumor tissue size): comparable with SAHA; IC50 (H7402 cells): 3.5 µM; IC50 (U266 cells): 0.98 µM

Reference: article PMC4603714 (Drug Design, Development and Therapy, 2015)
